Each block holds one compound with its values, some of them ahead of it.
What was measured:
Coagulation factor X = Coagulation factor X (Homo sapiens, UniProt P00742); experiment: Inhibition of human factor 10a
Plasma [1] = experiment: Anticoagulant potency in human plasma assessed as concentration required to double the time to clot formation by PT assay; format: functional
How it was run: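 Human normal plasma mixed with compound dilutions in DMSO (1.5 µL into 48.5 µL), preincubated 4 min at 37 °C, clotting started with thromboplastin and timed on an automatic coagulometer. Prolongation relative to DMSO; concentration doubling clotting time derived by least-squares regression; mean of duplicates.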

[2] = Basicity, pKa by titration method; format: physicochemical
Plasma [3] = experiment: Anticoagulant potency in mouse plasma assessed as concentration required to double the time to clot formation by PT assay; format: functional
Plasma [4] = experiment: Anticoagulant activity in mouse plasma assessed as ratio of prothrombin time in drug to untreated control at 30 mg/kg, po; format: functional
How it was run: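 Male ICR mice (30-35 g), fasted >12 h, dosed orally at 30 mg/kg as suspension in 0.5% methylcellulose; vehicle controls. Citrated aortic blood drawn 1 h post-dose under pentobarbital anaesthesia, spun 1000g 10 min to platelet-poor plasma. PT on 50 µL plasma preincubated 4 min at 37 °C, started with thromboplastin; clotting time expressed relative to control group (n = 3).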

CYP3A4 = CYP3A4 (Homo sapiens, UniProt P08684); experiment: Inhibition of CYP3A4 expressed in human B-lymphoblastoid cells at 10 uM; format: ADME, cell-based
CYP3A4, sequence (P08684 whole entry): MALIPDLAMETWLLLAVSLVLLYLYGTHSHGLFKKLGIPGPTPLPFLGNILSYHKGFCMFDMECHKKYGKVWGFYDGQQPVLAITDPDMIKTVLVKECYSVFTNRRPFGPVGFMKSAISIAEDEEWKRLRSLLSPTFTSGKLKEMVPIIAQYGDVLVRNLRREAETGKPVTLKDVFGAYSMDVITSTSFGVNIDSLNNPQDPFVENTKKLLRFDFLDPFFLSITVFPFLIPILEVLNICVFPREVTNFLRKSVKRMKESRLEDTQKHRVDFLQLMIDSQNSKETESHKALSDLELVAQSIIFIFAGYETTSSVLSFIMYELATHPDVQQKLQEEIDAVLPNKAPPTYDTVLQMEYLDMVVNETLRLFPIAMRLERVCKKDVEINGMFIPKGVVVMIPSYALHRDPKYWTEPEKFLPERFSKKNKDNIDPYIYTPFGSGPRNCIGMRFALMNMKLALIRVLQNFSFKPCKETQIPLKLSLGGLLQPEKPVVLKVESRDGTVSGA
How it was run: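 Recombinant CYP3A4 (10 nM, from CYP3A4-expressing human B-lymphoblastoid cells) incubated with 100 µM testosterone and 10 µM test compound for 30 min at 37 °C; 6β-hydroxytestosterone formation quantified by HPLC-UV.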

physchem = details: buffer, pH 7.4
Prothrombin = Prothrombin (Homo sapiens, UniProt P00734); experiment: Inhibition of thrombin
[5] = Inhibition of trypsin
Plasminogen = Plasminogen (Homo sapiens, UniProt P00747); experiment: Inhibition of plasmin
Plasminogen, sequence (P00747 97-580 limits assumed): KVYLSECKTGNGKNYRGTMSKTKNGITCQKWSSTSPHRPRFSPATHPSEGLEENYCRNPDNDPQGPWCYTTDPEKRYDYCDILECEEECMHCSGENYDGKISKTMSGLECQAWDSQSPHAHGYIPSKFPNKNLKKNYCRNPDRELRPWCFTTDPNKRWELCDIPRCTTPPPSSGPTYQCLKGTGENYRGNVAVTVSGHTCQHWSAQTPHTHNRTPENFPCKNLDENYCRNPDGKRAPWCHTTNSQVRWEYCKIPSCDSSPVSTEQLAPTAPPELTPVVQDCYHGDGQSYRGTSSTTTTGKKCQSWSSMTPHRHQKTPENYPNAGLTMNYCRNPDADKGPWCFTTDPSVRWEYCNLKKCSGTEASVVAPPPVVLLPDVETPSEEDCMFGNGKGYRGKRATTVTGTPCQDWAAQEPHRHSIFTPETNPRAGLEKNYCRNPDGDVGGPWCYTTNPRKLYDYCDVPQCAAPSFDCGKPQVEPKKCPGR
Plasminogen, sequence (P00747 581-810 limits assumed): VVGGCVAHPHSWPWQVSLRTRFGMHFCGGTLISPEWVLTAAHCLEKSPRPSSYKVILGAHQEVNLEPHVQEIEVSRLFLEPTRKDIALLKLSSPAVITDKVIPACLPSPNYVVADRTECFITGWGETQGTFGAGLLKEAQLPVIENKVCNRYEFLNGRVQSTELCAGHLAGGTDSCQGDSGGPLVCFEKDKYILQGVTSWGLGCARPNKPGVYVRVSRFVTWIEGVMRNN

[6] = biological target: Tissue-type plasminogen activator (Homo sapiens, UniProt P00750); experiment: Inhibition of tPA
Tissue-type plasminogen activator, sequence (P00750 whole entry): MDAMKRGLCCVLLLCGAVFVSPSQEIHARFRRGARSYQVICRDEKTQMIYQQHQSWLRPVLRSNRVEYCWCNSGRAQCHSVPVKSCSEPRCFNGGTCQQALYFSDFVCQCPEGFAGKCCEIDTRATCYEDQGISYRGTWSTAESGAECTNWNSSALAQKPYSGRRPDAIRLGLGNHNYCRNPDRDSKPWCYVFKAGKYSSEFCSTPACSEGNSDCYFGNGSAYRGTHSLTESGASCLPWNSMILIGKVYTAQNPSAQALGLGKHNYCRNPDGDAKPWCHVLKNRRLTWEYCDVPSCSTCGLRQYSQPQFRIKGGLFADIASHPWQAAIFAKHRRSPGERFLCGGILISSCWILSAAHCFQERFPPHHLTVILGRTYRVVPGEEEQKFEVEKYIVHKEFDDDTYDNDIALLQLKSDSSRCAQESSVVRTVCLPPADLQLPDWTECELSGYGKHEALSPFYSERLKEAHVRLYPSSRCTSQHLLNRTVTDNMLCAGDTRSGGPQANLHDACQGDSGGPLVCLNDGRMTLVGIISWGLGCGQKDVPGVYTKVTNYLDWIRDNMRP

[7] = Cmin in Sprague-Dawley rat in fed state at 0.3 mg, iv after 5 mins; format: ADME, organism-based; details: in vivo, read-out: Cmin
How it was run: (§1)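 Male SD rats (8 weeks old) or cynomolgus monkeys, n = 3, given 0.3 mg/kg intravenously in DMA/PEG400. Blood sampled at 5, 10, 15, 30 min and 1, 2, 4, 8, 24 h (rat tail vein, monkey femoral vein); acetonitrile-deproteinized plasma diluted in pH 3.0 ammonium formate and quantified by LC/MS/MS.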

[8] = AUC (0 to 24 hrs) in Sprague-Dawley rat in fed state at 0.3 mg, iv; format: ADME, organism-based; parameters: time < 24 hr, dose 0.3 mg, route intravenous; details: plasma
How it was run: (§2)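 Male SD (IGS) rats, 8 weeks old, n = 3, fasted or fed; dosed iv at 0.3 mg/kg in DMA/PEG400 or orally at 3 mg/kg as 0.5% methylcellulose suspension. Tail-vein blood drawn 5 min–24 h (iv) or 15 min–24 h (po). Plasma deproteinized with acetonitrile, diluted in 0.01 mol/L HCO₂NH₄ pH 3.0, and quantified by LC/MS/MS in positive ion mode.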

[9] = Mean residence time in Sprague-Dawley rat in fed state at 0.3 mg, iv; format: ADME, organism-based; details: in vivo; how it was run: as §1
[10] = Volume of distribution in steady state in Sprague-Dawley rat in fed state at 0.3 mg, iv; format: ADME, organism-based; details: in vivo, read-out: Vdss; how it was run: as §1
[11] = Total clearance in Sprague-Dawley rat in fed state at 0.3 mg, iv; format: ADME, organism-based; details: in vivo; how it was run: as §1
[12] = Cmin in cynomolgus monkey in fed state at 0.3 mg, iv after 5 mins; format: ADME, organism-based, Macaca fascicularis; details: in vivo, read-out: Cmin; how it was run: as §1
[13] = AUC (0 to 24 hrs) in cynomolgus monkey in fed state at 0.3 mg, iv; format: ADME, organism-based, Macaca fascicularis; parameters: dose 0.3 mg, time < 24 hr, route intravenous; details: plasma
How it was run: (§3)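 Male cynomolgus monkeys, n = 3, fasted or fed; single dose iv 0.3 mg/kg (DMA/PEG400) or po 3 mg/kg (0.5% methylcellulose suspension). Femoral-vein blood sampled 5 min–24 h after iv, 15 min–24 h after oral. Plasma deproteinized with acetonitrile, supernatant diluted in 0.01 mol/L HCO₂NH₄ pH 3.0, drug measured by LC/MS/MS.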

[14] = Mean residence time in cynomolgus monkey in fed state at 0.3 mg, iv; format: ADME, organism-based, Macaca fascicularis; details: in vivo; how it was run: as §1
[15] = Volume of distribution in steady state in cynomolgus monkey in fed state at 0.3 mg, iv; format: ADME, organism-based, Macaca fascicularis; details: in vivo, read-out: Vdss; how it was run: as §1
[16] = Total clearance in cynomolgus monkey in fed state at 0.3 mg, iv; format: ADME, organism-based, Macaca fascicularis; details: in vivo; how it was run: as §1
[17] = Cmax in Sprague-Dawley rat in fed state at 3 mg/kg, po; format: ADME, organism-based; parameters: dose 3 mg/kg, route oral; details: in vivo
How it was run: (§4)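 Male animals (SD rats 8 weeks old or cynomolgus monkeys, n = 3), fasted or fed, given 3 mg/kg orally as 0.5% methylcellulose suspension. Blood at 15, 30 min and 1, 2, 4, 8, 24 h (rat tail vein, monkey femoral vein); plasma deproteinized with acetonitrile, diluted in pH 3.0 ammonium formate, analysed by LC/MS/MS in positive ion mode.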

[18] = Tmax in Sprague-Dawley rat in fed state at 3 mg/kg, po; format: ADME, organism-based; parameters: dose 3 mg/kg, route oral; details: in vivo; how it was run: as §4
[19] = AUC (0 to 24 hrs) in Sprague-Dawley rat in fed state at 3 mg/kg, po; format: ADME, organism-based; parameters: time < 24 hr, dose 3 mg/kg, route oral; details: plasma; how it was run: as §2
[20] = Mean residence time in Sprague-Dawley rat in fed state at 3 mg/kg, po; format: ADME, organism-based; parameters: dose 3 mg/kg, route oral; details: in vivo; how it was run: as §4
[21] = Bioavailability in Sprague-Dawley rat in fed state at 3 mg/kg, po; format: ADME, organism-based; details: in vivo
How it was run: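 Male SD (IGS) rats, 8 weeks old, n = 3, fed or fasted. Dosed iv at 0.3 mg/kg in DMA/PEG400 and po at 3 mg/kg as a 0.5% methylcellulose suspension. Tail-vein blood taken at 15, 30 min and 1, 2, 4, 8, 24 h after oral dosing (iv adds 5 and 10 min). Plasma deproteinized with acetonitrile and assayed by LC/MS/MS.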

[22] = Cmax in cynomolgus monkey in fed state at 3 mg/kg, po; format: ADME, organism-based, Macaca fascicularis; parameters: dose 3 mg/kg, route oral; details: in vivo; how it was run: as §4
[23] = Tmax in cynomolgus monkey in fed state at 3 mg/kg, po; format: ADME, organism-based, Macaca fascicularis; parameters: dose 3 mg/kg, route oral; details: in vivo; how it was run: as §4
[24] = AUC (0 to 24 hrs) in cynomolgus monkey in fed state at 3 mg/kg, po; format: ADME, organism-based, Macaca fascicularis; parameters: time < 24 hr, dose 3 mg/kg, route oral; details: plasma; how it was run: as §3
[25] = Mean residence time in cynomolgus monkey in fed state at 3 mg/kg, po; format: ADME, organism-based, Macaca fascicularis; parameters: dose 3 mg/kg, route oral; details: in vivo; how it was run: as §4
[26] = Bioavailability in cynomolgus monkey in fed state at 3 mg/kg, po; format: ADME, organism-based, Macaca fascicularis; details: in vivo
How it was run: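 Male cynomolgus monkeys, fed, given 3 mg/kg orally as 0.5% methylcellulose suspension and 0.3 mg/kg iv in DMA/PEG400 (n = 3); femoral vein plasma sampled to 24 h, deproteinized with acetonitrile and quantified by LC/MS/MS.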

[27] = Cmax in Sprague-Dawley rat in fasted state at 3 mg/kg, po; format: ADME, organism-based; parameters: dose 3 mg/kg, route oral; details: in vivo; how it was run: as §4
[28] = Tmax in Sprague-Dawley rat in fasted state at 3 mg/kg, po; format: ADME, organism-based; parameters: dose 3 mg/kg, route oral; details: in vivo; how it was run: as §4
[29] = Mean residence time in Sprague-Dawley rat in fasted state at 3 mg/kg, po; format: ADME, organism-based; parameters: dose 3 mg/kg, route oral; details: in vivo; how it was run: as §4
[30] = AUC (0 to 24 hrs) in Sprague-Dawley rat in fasted state at 3 mg/kg, po; format: ADME, organism-based; parameters: time < 24 hr, dose 3 mg/kg, route oral; details: plasma; how it was run: as §2
[31] = Cmax in cynomolgus monkey in fasted state at 3 mg/kg, po; format: ADME, organism-based, Macaca fascicularis; parameters: dose 3 mg/kg, route oral; details: in vivo; how it was run: as §4
[32] = Tmax in cynomolgus monkey in fasted state at 3 mg/kg, po; format: ADME, organism-based, Macaca fascicularis; parameters: dose 3 mg/kg, route oral; details: in vivo; how it was run: as §4
[33] = Mean residence time in cynomolgus monkey in fasted state at 3 mg/kg, po; format: ADME, organism-based, Macaca fascicularis; parameters: dose 3 mg/kg, route oral; details: in vivo; how it was run: as §4
[34] = AUC (0 to 24 hrs) in cynomolgus monkey in fasted state at 3 mg/kg, po; format: ADME, organism-based, Macaca fascicularis; parameters: time < 24 hr, dose 3 mg/kg, route oral; details: plasma; how it was run: as §3
Rattus norvegicus [35] = experiment: Effect on bleeding time in Sprague-Dawley rat at 30 mg/kg, po; format: functional
How it was run: (§5)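 Male Sprague-Dawley rats (7 weeks old) dosed orally 30 min beforehand, then anaesthetized with pentobarbital; tail transected 2-3 mm from tip, blood blotted every 30 s until bleeding stopped or 30 min elapsed; mean ± SEM, n = 6.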

Rattus norvegicus [36] = experiment: Effect on bleeding time in Sprague-Dawley rat at 100 mg/kg, po; format: functional; how it was run: as §5

Coagulation factor X, sequence (P00742 41-179 limits assumed): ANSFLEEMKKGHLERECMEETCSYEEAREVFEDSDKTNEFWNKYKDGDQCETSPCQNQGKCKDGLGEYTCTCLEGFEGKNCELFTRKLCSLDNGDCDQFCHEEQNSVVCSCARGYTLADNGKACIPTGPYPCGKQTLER
Coagulation factor X, sequence (P00742 235-488 limits assumed): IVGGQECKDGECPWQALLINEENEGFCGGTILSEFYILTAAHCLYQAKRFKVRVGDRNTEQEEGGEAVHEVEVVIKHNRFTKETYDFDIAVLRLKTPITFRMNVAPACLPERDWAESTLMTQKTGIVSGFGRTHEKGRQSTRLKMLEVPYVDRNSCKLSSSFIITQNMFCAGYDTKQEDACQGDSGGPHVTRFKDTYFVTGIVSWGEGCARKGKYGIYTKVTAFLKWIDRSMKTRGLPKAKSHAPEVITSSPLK

Compound: Cn1cncc1C1CCN(C(=O)CCS(=O)(=O)c2ccc3cc(Cl)ccc3c2)CC1
IC50 (Coagulation factor X): 56 nM | Activity (Plasma [1]): 0.49 µM | pKa [2]: 7.2 | Activity (Plasma [3]): 2.7 µM | Ratio (Plasma [4]): 1.2 | inhibition at 10 µM (CYP3A4): 82% | logD (physchem): 2

Compound: Cc1ncc2n1C(=O)N(C1CCN(C(=O)CCS(=O)(=O)c3ccc4cc(Cl)ccc4c3)CC1)C2
Activity (Plasma [1]): 1 µM | pKa [2]: 5 | Activity (Plasma [3]): 2 µM | inhibition at 10 µM (CYP3A4): 23% | Ki (Prothrombin): 6200 nM | Ki [5]: > 60000 nM | Ki (Plasminogen): > 60000 nM | Ki [6]: > 60000 nM | concentration at 5 min [7]: 291 ng/mL | AUC(0-t) at 24 h [8]: 245 ng·h/mL | MRT [9]: 0.7 h | Vd [10]: 0.888 L/kg | clearance [11]: 20.8 mL/min/kg | concentration at 5 min [12]: 612 ng/mL | AUC(0-t) at 24 h [13]: 565 ng·h/mL | MRT [14]: 1 h | Vd [15]: 0.556 L/kg | clearance [16]: 9.02 mL/min/kg | Cmax [17]: 145 ng/mL | Tmax [18]: 1.2 h | AUC(0-t) at 24 h [19]: 597 ng·h/mL | MRT [20]: 3.6 h | bioavailability [21]: 24% | Cmax [22]: 269 ng/mL | Tmax [23]: 2.3 h | AUC(0-t) at 24 h [24]: 2590 ng·h/mL | MRT [25]: 7 h | bioavailability [26]: 46% | Cmax [27]: 570 ng/mL | Tmax [28]: 0.3 h | MRT [29]: 1.5 h | AUC(0-t) at 24 h [30]: 417 ng·h/mL | Cmax [31]: 1200 ng/mL | Tmax [32]: 0.8 h | MRT [33]: 1.6 h | AUC(0-t) at 24 h [34]: 2120 ng·h/mL | Time (Rattus norvegicus [35]): 490 s | Time (Rattus norvegicus [36]): 1040 s | logD (physchem): 2.3

Compound: Cc1nccn1CCC1CCN(C(=O)CCS(=O)(=O)c2ccc3cc(Cl)ccc3c2)CC1
IC50 (Coagulation factor X): 37 nM | Activity (Plasma [1]): 0.91 µM | pKa [2]: 7.9 | Activity (Plasma [3]): 1.7 µM | Ratio (Plasma [4]): 1.1 | inhibition at 10 µM (CYP3A4): 38% | logD (physchem): 2.2

Further lines, with some results ahead:

IC50 (Coagulation factor X): 9.7 nM
Compound: O=C(CCS(=O)(=O)c1ccc2cc(Cl)ccc2c1)N1CCN(c2cccc3nc(CO)cn23)CC1

IC50 (Coagulation factor X): 6.9 nM | pKa [2]: 5 | inhibition at 10 µM (CYP3A4): 38% | logD (physchem): 2.1
Compound: Cc1ncc2n1C(=O)N(N1CCN(C(=O)CCS(=O)(=O)c3ccc4cc(Cl)ccc4c3)CC1)C2
Activity (Plasma [1]): 0.61 µM | Activity (Plasma [3]): 0.9 µM | Ratio (Plasma [4]): 2.8
